Assay results taken from ChEMBL document CHEMBL1133691 (J Med Chem, 2000).
pIC50: −log10 of the molar value.

Tests used:
[1] = Plasma clearance was observed after intravenous administration in rat; type: ADME, organism-based
Procedure, shortened: (§1)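 Male SD rats (233-264 g), 3 per group, given a 1 μmol/kg intravenous bolus into a tail vein in DMA:PEG400:citrate buffer (40:40:20), formulated at 2 μmol/mL. No anaesthesia. Tail-vein blood was sampled at 2, 10, 30, 60, 120, 240 and 360 min. Plasma was ethanol-precipitated and analysed by LC-MS/MS against spiked-plasma standard curves. Values are mean ± SD.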

Rattus norvegicus [2] = assay: Mean peak plasma concentration was observed after oral administration in rat; type: ADME, organism-based; parameters: route oral; settings: in vivo
[3] = Oral bioavailability; type: ADME, organism-based; settings: rat, in vivo
Rattus norvegicus [4] = assay: Mean peak plasma concentration was observed after intravenous administration in rat; type: ADME, organism-based; parameters: route intravenous; settings: in vivo; procedure, shortened: as §1
Rattus norvegicus [5] = assay: Area under curve in male SD rats was observed after oral administration in rat; type: ADME, organism-based; settings: in vivo
Dihydrofolate reductase [6] = molecular target: T1, Dihydrofolate reductase (Homo sapiens, UniProt P00374); assay: Ability to inhibit recombinant human dihydrofolate reductase.
T1 sequence (P00374 whole entry): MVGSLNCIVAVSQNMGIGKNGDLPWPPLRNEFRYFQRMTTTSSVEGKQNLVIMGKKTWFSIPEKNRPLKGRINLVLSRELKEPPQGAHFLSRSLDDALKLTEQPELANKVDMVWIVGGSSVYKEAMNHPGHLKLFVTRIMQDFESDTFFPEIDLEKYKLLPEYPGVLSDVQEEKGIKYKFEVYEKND

[7] = Plasma half life was observed after intravenous administration in rat; type: ADME, organism-based; procedure, shortened: as §1
Rattus norvegicus [8] = assay: Area under curve in male SD rats was observed after intravenous administration in rat; type: ADME, organism-based; settings: in vivo; procedure, shortened: as §1
Dihydrofolate reductase [9] = molecular target: T2, Dihydrofolate reductase (Rattus norvegicus, UniProt Q920D2); assay: Ability to inhibit recombinant rat liver dihydrofolate reductase.
T2 sequence (Q920D2 whole entry): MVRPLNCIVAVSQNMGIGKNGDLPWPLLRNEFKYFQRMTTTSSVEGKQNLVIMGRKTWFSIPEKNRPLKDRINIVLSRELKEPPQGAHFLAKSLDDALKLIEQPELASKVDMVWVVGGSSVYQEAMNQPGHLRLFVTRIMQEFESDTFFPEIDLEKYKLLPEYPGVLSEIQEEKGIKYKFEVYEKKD

[10] = Time required to reach maximum concentration (Cmax) after oral administration in rat; type: ADME, organism-based; settings: in vivo
[11] = Volume of distribution at steady state was observed after intravenous administration in rat; type: ADME, organism-based; settings: in vivo, read-out: Vss; procedure, shortened: as §1
[12] = time required to reach maximum concentration (Cmax) after oral administration in rat; type: ADME, organism-based; settings: in vivo
[13] = plasma half life was observed after intravenous administration in rat; type: ADME, organism-based
Procedure, shortened: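 Male SD rats (233-264 g), three per route; 1 μmol/kg given as a tail-vein bolus in DMA:PEG400:citrate buffer (40:40:20) vehicle at 2 μmol/mL, no anaesthesia. Tail-vein blood sampled at 2, 10, 30, 60, 120, 240 and 360 min; plasma ethanol-precipitated and analysed by LC-MS/MS against spiked-plasma standard curves. Values are means ± SD, n = 3.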

[14] = plasma clearance was observed after intravenous administration in rat; type: ADME, organism-based; procedure, shortened: as §1
[15] = volume of distribution at steady state was observed after intravenous administration in rat; type: ADME, organism-based; settings: in vivo, read-out: Vss; procedure, shortened: as §1
Rattus norvegicus [16] = assay: mean peak plasma concentration was observed after intravenous administration in rat; type: ADME, organism-based; parameters: route intravenous; settings: in vivo; procedure, shortened: as §1
Rattus norvegicus [17] = assay: mean peak plasma concentration was observed after oral administration in rat; type: ADME, organism-based; parameters: route oral; settings: in vivo

clearance [1] | Cmax (Rattus norvegicus [2]) | bioavailability [3] | Cmax (Rattus norvegicus [4]) | AUC (Rattus norvegicus [5]) | pIC50 (Dihydrofolate reductase [6]) | half-life [7] | AUC inf (Rattus norvegicus [8]) | Tmax [10] | Vd [11] | Tmax [12] | half-life [13] | clearance [14] | Vd [15] | Cmax (Rattus norvegicus [16]) | Cmax (Rattus norvegicus [17]) | SMILES | pIC50 (Dihydrofolate reductase [9])
15 mL/min/kg | 0.144 µM | 3.4% | 9.17 µM | 0.384 µM·h | 6.90 | 60 min | 1.23 µM·h | 40.2 min | 0.42 L/kg | – | – | – | – | – | – | Nc1nc(N)c2cc(COC(=O)c3ccc(C(=O)N[C@@H](CCC(=O)O)C(=O)O)cc3)ccc2n1 | 7.71
– | – | – | – | – | – | – | – | – | – | – | – | – | – | – | – | Nc1nc(N)c2nc(COC(=O)c3ccc(C(=O)N[C@@H](CCC(=O)O)C(=O)O)cc3)cnc2n1 | 6.92
– | – | 5.8% | – | 0.838 µM·h | – | – | 1.56 µM·h | – | – | 40.2 min | 54 min | 11 mL/min/kg | 0.36 L/kg | 8.26 µM | 0.266 µM | CN(Cc1cnc2nc(N)nc(N)c2n1)c1ccc(C(=O)N[C@@H](CCC(=O)O)C(=O)O)cc1 [METHOTREXATE] | –
